Scp-1 inhibitor: blocks human Scp-1 phosphatase activity; Recombinant Scp1, phosphopeptide, malachite green phosphate absorbance; Q9GZU7; inhibition, % at 20 µM; 340,000 tested, 0.88% active;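 active = inhibition above about 50% at 20 µM, limit read from the data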;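 note: plate controls were DMSO wells with enzyme for no effect and wells lacking enzyme for full effect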
Target sequence (Q9GZU7 76-261 limits assumed): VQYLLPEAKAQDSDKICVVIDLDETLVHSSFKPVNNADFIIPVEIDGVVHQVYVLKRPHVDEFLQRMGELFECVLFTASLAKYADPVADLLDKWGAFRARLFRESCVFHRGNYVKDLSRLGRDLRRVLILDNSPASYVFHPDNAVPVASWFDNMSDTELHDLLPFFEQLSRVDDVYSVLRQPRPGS
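Incubation: 45 min enzyme reaction at room temperature / System: truncated SCP-1 phosphatase (76-261aa) / Reagent: Phospho 17-mer peptide substrate / Buffer or medium: Acidic Tris acetate buffer with magnesium and detergent / Signal: absorbance at 630 nm / Doses: one concentration, 20 µM, with 1.0% DMSO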
LMPTP inh: LMPTP (human) inhibition; P24666; recombinant LMPTP-A, OMFP fluorogenic substrate, fluorescence intensity; inhibition, % at 20 µM; 360,000 tested, 0.22% active;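 active = compounds that cut the enzyme signal by at least half of the control window in the single-dose screen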;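 note: plate controls were DMSO wells with enzyme plus substrate for no effect and substrate without enzyme for full effect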
Target sequence (P24666 whole entry, looked up): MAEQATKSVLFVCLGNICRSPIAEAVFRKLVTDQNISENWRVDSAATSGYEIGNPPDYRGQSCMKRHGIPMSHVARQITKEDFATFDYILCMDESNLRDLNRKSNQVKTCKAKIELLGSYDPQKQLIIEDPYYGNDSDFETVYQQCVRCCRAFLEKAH
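test system = LMPTP-A | amount = 0.625 nM LMPTP-A final | reagent = fluorogenic phosphatase substrate OMFP at 400 µM final | incubation = 50 min at room temperature | benchmarks = no-enzyme low control, uninhibited high control | medium = Bis-Tris pH 6.0, DTT, detergent | signal = fluorescence intensity of OMFP turnover product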
SUMO1-SIM PPI: modulators of human SUMO1-mediated protein-protein interactions. SUMO1 binding to a labelled peptide, TR-FRET, 1 h. inhibition, % at 20 µM. 360,000 tested, 0.33% active. AID 602429; in the data active = inhibition above about 37%
Target sequence (P63165 whole entry, looked up): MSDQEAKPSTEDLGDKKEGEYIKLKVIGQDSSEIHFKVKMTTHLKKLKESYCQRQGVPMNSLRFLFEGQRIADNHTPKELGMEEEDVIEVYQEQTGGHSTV
STEP inh: STEP (human) phosphatase inhibition. P54829. recombinant STEP, OMFP fluorogenic substrate, fluorescence. inhibition, % at 20 µM. 360,000 tested, 0.25% active;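 active = inhibition at 20 µM, scaled per plate between control wells, above about 37%, limit read from the data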;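 note: 0% = DMSO with enzyme and substrate and 100% = substrate only without enzyme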
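System: STEP phosphatase, cell-free reaction; Buffer or medium: Bis-Tris pH 6.0 buffer with DTT, detergent; Incubation: 20 min at room temperature, dark; Measured by: fluorescence, 480/540 nm.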
DNMT1 inh: DNMT1 (human) enzyme inhibition; P26358; DNMT1 molecular beacon, Hinp1I cleavage, fluorescence; inhibition (reported as % activation of signal), % at 10 µM; 360,000 tested, 0.83% active; AID 588458; in the data active = inhibition above about 50%
GRK2 inh: inhibitors of human GRK2 displacing RNA aptamer; P25098; bead flow cytometry, FAM-aptamer displacement from GRK2; inhibition of aptamer binding, % at 10 µM; 330,000 tested, 0.59% active;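 active = inhibition of aptamer binding above 40%, roughly 3 SD of noise, on plates passing a quality check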;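 note: median bead fluorescence of bound FAM aptamer so fluorescent compounds give negative values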
DNMT1 inh conf: DNMT1 inhibition confirmation, single concentration; inhibition, % at 10 µM; shares compounds with DNMT1 inh; DNMT1 molecular beacon HinP1I cleavage, fluorescence; 2,300 tested, 8% active; AID 602385;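 active = average inhibition of at least 30% in the single-concentration confirmation test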
DNMT1 interf: shows spectral interference in the DNMT1 beacon assay. AID 602387. 2,300 tested, 1% active. shares compounds with DNMT1 inh. activation (fluorescence interference), % at 10 µM. DNMT1 molecular beacon spectral interference counterscreen, fluorescence 485/520;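 active = activation of at least 30% at 10 µM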;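 note: DNMT1 catalytic domain with a HinP1I cleavage step and a FAM/dabcyl DNA beacon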
Starred values were filed as active, the others as inactive; . = no result shown; ! = not confirmed by another sample. Shown are actives, neighbours in structure and some others; about 2.1% of the full set was active somewhere.

SMILES	Scp-1 inhibitor	LMPTP inh	SUMO1-SIM PPI	STEP inh	DNMT1 inh	GRK2 inh	DNMT1 inh conf	DNMT1 interf
O=C(CCN1CCc2ccccc21)c1ccc2c(c1)OCCO2	1	25	-10	2	54*	16	2	1
Oc1ccc(-c2cn3ccccc3n2)cc1	0	-1	-2	1	153*	1	5	2
CCC(Cc1ccccc1)NC(=O)c1ccc2nc(N3CCOCC3)sc2c1 (stereo not drawn)	-13	0	2	1	-4	0	.	.
O=C(O)C1=C[C@@H](c2ccccc2)C[C@@H](OCc2ccc(CO)cc2)O1	0	-1	4	-1	1	2	.	.
CC(C)c1nc(SCC(=O)Nc2c[nH]c(=O)[nH]c2=O)c2cnn(-c3ccccc3)c2n1	-1	1	7	1	53*	0	2	-1
O=C(N/N=C/c1cc(Br)c(Br)o1)c1cccnc1	21	2	3	2	62*	15	3	0
O=S(=O)(Cc1noc(-c2ccc(Cl)cc2)n1)Cc1ccco1	15	27	3	6	83*	7	1	3
O=C1NC(=S)S/C1=C\c1coc2ccc(O)cc2c1=O	4	3	6	68*	81*	5	0	1
CCn1cc(C(=O)O)c(=O)c2cnc(N3CCN(C(=S)Nc4ccccc4)CC3)nc21	-7	1	13	1	-5	2	.	.
Cc1ccc(NC(=O)CCc2nnc3ccc(NCc4ccco4)nn23)nc1	12	-1	5	-6	4	0	.	.
CNc1cccc(-c2cccc(C(=O)N3CCOCC3)c2)n1	.	0	4	3	-1	.	.	.
Cc1ccc(-c2nc3ccccc3o2)cc1NC(=S)NC(=O)c1cccs1	1	0	1	1	55*	2	0	-2
Cc1cc(C)n2nc(C(=O)N/N=C/c3c4ccccc4cc4ccccc34)nc2n1	-13	9	15	4	92*	0	-1	1
O=C(NC1CCC(O)CC1)c1cccnc1Sc1ccccc1Cl (stereo not drawn)	-5	-2	0	-2	1	0	.	.
COc1ccc2c(Cl)c(C(=O)N/N=C/c3ccc4c(c3)OCO4)sc2c1	0	16	-2	3	62*	0	2	-4
Clc1ccc(Sc2ccc(/C=N/n3cnnc3)o2)cc1	12	2	-12	0	0	0	.	.
O=C1/C(=C/c2ccco2)SC(=S)N1CC1CCCO1 (stereo not drawn)	63*	32	2	47*	71*	18	1	0
CC[n+]1ccc(/C=C/c2ccc(N(C)C)cc2)c2ccccc21	3	32	-51	21	1	.	.	.
COn1c(=O)c(-c2ccc(Cl)cc2)[n+]([O-])c2ccccc21	-16	0	-31	1	68*	2	0	1
Cc1ccc(NC(=O)c2noc3c2CCC3)cc1C	78*	9	8	12	95*	.	9	-2
CNc1ccc(Br)cc(C(=O)/C=C/c2ccc3c(c2)OCO3)c1=O	15	41	25	1	65*	0	1	1
O=C(CSc1nc2ccccc2c2nc3ccccc3n12)NCc1ccco1	25	6	6	2	71*	2	15	1
NC(=O)c1nsc(C(=O)N(c2ccccc2)C(C(=O)NC2CCCC2)c2cccs2)c1N (stereo not drawn)	2	10	-3	-3	54*	1	6	0
C(=C\c1ccc2nncn2c1)/c1ccccc1	.	0	-17	0	16	.	.	.
Cn1c(=O)c2cc(NC(=O)NCCc3ccccc3)ccc2n1Cc1ccccc1	.	-2	5	2	69*	.	0	1
SMILES	Scp-1 inhibitor	LMPTP inh	SUMO1-SIM PPI	STEP inh	DNMT1 inh	GRK2 inh	DNMT1 inh conf	DNMT1 interf
COC(=O)c1cc(Br)c(=O)n(CCN2CCOCC2)c1	-15	-2	-1	0	3	0	.	.
CCOc1cc(C#N)ccc1OCC(=O)NNC(=O)CC1CCS(=O)(=O)C1 (stereo not drawn)	-8	0	1	3	77*	.	0	4
COc1ccc(-c2[nH]nc3nc(N4CCN(C(=O)c5ccoc5)CC4)cc(C(F)(F)F)c23)cc1	.	2	17	-1	-15	.	.	.
Cc1c(NC(=O)/C(C#N)=C/c2ccc(-c3ccccc3Cl)o2)c(=O)n(-c2ccccc2)n1C	8	0	-5	-1	10	0	.	.
S=C(Nc1ccc(Oc2ccccc2)cc1)N(CCCN1CCOCC1)Cc1ccccn1	-3	-2	-1	16	0	0	.	.
CC(C=NNC(=O)C(=O)NN=CC(C)=Cc1ccccc1)=Cc1ccccc1	-10	-1	-4	0	63*	.	2	4
Cc1ccc(N2C(=O)C3ON(c4ccccc4)C(CC(C)C)C3C2=O)cc1 (stereo not drawn)	-8	1	5	1	0	3	.	.
CC(C)(C)OC(=O)N1CC2(CCCCC2)CC1Cc1ccc(C(F)(F)F)cc1 (stereo not drawn)	.	1	2	2	-1	.	.	.
O=C(CSc1ccc2nnc(CCNC(=O)c3ccccc3)n2n1)NCc1ccc(F)cc1	-2	2	-1	0	-1	4	.	.
COc1cc(C(=O)N2CCN(S(=O)(=O)c3cccc(F)c3)CC2)ccc1OCC(=O)N1CCOCC1	-1	2	-2	2	3	3	.	.
O=C(O)COn1c(-c2ccccc2)nc2ccc([N+](=O)[O-])cc21	81*	28	12	17	66*	5	2	-1
COc1ccc(/C=C2/SC(=O)N(CCC(=O)Nc3ccccc3)C2=O)cc1OC	3	0	-5	1	62*	0	2	3
Cc1ccc(C(=O)Nc2cccc(C(F)(F)F)c2)cc1NC(=O)c1cnnc2ccccc12	1	2	3	5	55*!	0	3	-1
O=C(/C=C/c1ccco1)Nc1sc2c(c1C(=O)O)CCC2	29	-1	-14	2	53*	1	1	-1

Screening data (PubChem)
